# Results: ChEMBL document CHEMBL4689842, “EUbOPEN Chemogenomics Library wave 1” (2021)
# Tested on: HEK-293T
# Assay: Multiplex assay against HEK293T;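 as to Population Tubulin-Different-Phenotype (%): share of the cells with healthy nuclei that show this phenotype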
# Assay type: toxicity, cell-based
# Conditions: human
# Procedure, shortened: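 Live cells were stained at seeding with Hoechst33342, BioTracker Green Microtubule Cytoskeleton Dye, MitoTracker Red and Annexin V Alexa Fluor 680. Following compound addition, they were imaged on a CQ1 microscope at 37°C and 5% CO2 and gated by CellPathfinder machine learning into Hoechst high-intensity objects or normal cells, with normal cells split into healthy, pyknosed or fragmented nuclei and pyknosed cells into mitotic or apoptotic. Tubulin, mitochondrial-mass and membrane-permeability phenotypes are per cents of healthy-nucleus cells.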
# [1] = 12 h, 1 µM, compound concentration 1 uM, replicate 1
# [2] = 12 h, 1 µM, compound concentration 1 uM, replicate 2
# [3] = 12 h, 10 µM, compound concentration 10 uM, replicate 1
# [4] = 12 h, 10 µM, compound concentration 10 uM, replicate 2
# [5] = 24 h, 1 µM, compound concentration 1 uM, replicate 1
# [6] = 24 h, 1 µM, compound concentration 1 uM, replicate 2
# [7] = 24 h, 10 µM, compound concentration 10 uM, replicate 1
# [8] = 24 h, 10 µM, compound concentration 10 uM, replicate 2
# [9] = 48 h, 1 µM, compound concentration 1 uM, replicate 1
# [10] = 48 h, 1 µM, compound concentration 1 uM, replicate 2
# [11] = 48 h, 10 µM, compound concentration 10 uM, replicate 1
# [12] = 48 h, 10 µM, compound concentration 10 uM, replicate 2
compound,measurement,setting,value
C=CC(=O)Nc1ccc2ncnc(Nc3ccc(OCc4cccc(F)c4)c(Cl)c3)c2c1.Cc1ccc(S(=O)(=O)O)cc1,Population Apoptotic (%),[1],52%
same,Population Fragmented Nuclei (%),[1],11%
same,Population Healthy Nuclei (%),[1],38%
same,Population Hoechst High Intensity Objects (%),[1],11%
same,Population Mitochondria Different-Phenotype (%),[1],75%
same,Population Mitotic Cells (%),[1],47%
same,Population Normal (%),[1],88%
same,Population Pyknosed Nuclei (%),[1],49%
same,Population Tubulin-Different-Phenotype (%),[1],39%
same,Total Cell Count,[1],304
same,Population Apoptotic (%),[2],11%
same,Population Fragmented Nuclei (%),[2],6%
same,Population Healthy Nuclei (%),[2],45%
same,Population Hoechst High Intensity Objects (%),[2],2%
same,Population Membrane Permeable-Phenotype (%),[2],5%
same,Population Mitochondria Different-Phenotype (%),[2],26%
same,Population Mitotic Cells (%),[2],88%
same,Population Normal (%),[2],97%
same,Population Pyknosed Nuclei (%),[2],47%
same,Population Tubulin-Different-Phenotype (%),[2],24%
same,Total Cell Count,[2],226
same,Population Apoptotic (%),[3],51%
same,Population Fragmented Nuclei (%),[3],10%
same,Population Healthy Nuclei (%),[3],38%
same,Population Hoechst High Intensity Objects (%),[3],12%
same,Population Membrane Permeable-Phenotype (%),[3],2%
same,Population Mitochondria Different-Phenotype (%),[3],82%
same,Population Mitotic Cells (%),[3],48%
same,Population Normal (%),[3],87%
same,Population Pyknosed Nuclei (%),[3],51%
same,Population Tubulin-Different-Phenotype (%),[3],44%
same,Total Cell Count,[3],267
same,Population Apoptotic (%),[4],49%
same,Population Fragmented Nuclei (%),[4],22%
same,Population Healthy Nuclei (%),[4],21%
same,Population Hoechst High Intensity Objects (%),[4],8%
same,Population Membrane Permeable-Phenotype (%),[4],0%
same,Population Mitochondria Different-Phenotype (%),[4],27%
same,Population Mitotic Cells (%),[4],50%
same,Population Normal (%),[4],91%
same,Population Pyknosed Nuclei (%),[4],56%
same,Population Tubulin-Different-Phenotype (%),[4],27%
same,Total Cell Count,[4],184
same,Population Apoptotic (%),[5],45%
same,Population Fragmented Nuclei (%),[5],11%
same,Population Healthy Nuclei (%),[5],41%
same,Population Hoechst High Intensity Objects (%),[5],15%
same,Population Membrane Permeable-Phenotype (%),[5],3%
same,Population Mitochondria Different-Phenotype (%),[5],61%
same,Population Mitotic Cells (%),[5],54%
same,Population Normal (%),[5],84%
same,Population Pyknosed Nuclei (%),[5],47%
same,Population Tubulin-Different-Phenotype (%),[5],39%
same,Total Cell Count,[5],351
same,Population Apoptotic (%),[6],16%
same,Population Fragmented Nuclei (%),[6],7%
same,Population Healthy Nuclei (%),[6],63%
same,Population Hoechst High Intensity Objects (%),[6],2%
same,Population Membrane Permeable-Phenotype (%),[6],10%
same,Population Mitochondria Different-Phenotype (%),[6],19%
same,Population Mitotic Cells (%),[6],83%
same,Population Normal (%),[6],97%
same,Population Pyknosed Nuclei (%),[6],28%
same,Population Tubulin-Different-Phenotype (%),[6],30%
same,Total Cell Count,[6],279
same,Population Apoptotic (%),[7],56%
same,Population Fragmented Nuclei (%),[7],11%
same,Population Healthy Nuclei (%),[7],41%
same,Population Hoechst High Intensity Objects (%),[7],16%
same,Population Mitochondria Different-Phenotype (%),[7],78%
same,Population Mitotic Cells (%),[7],43%
same,Population Normal (%),[7],83%
same,Population Pyknosed Nuclei (%),[7],47%
same,Population Tubulin-Different-Phenotype (%),[7],48%
same,Total Cell Count,[7],262
same,Population Apoptotic (%),[8],48%
same,Population Fragmented Nuclei (%),[8],17%
same,Population Healthy Nuclei (%),[8],30%
same,Population Hoechst High Intensity Objects (%),[8],9%
same,Population Membrane Permeable-Phenotype (%),[8],2%
same,Population Mitochondria Different-Phenotype (%),[8],50%
same,Population Mitotic Cells (%),[8],51%
same,Population Normal (%),[8],90%
same,Population Pyknosed Nuclei (%),[8],52%
same,Population Tubulin-Different-Phenotype (%),[8],45%
same,Total Cell Count,[8],161
same,Population Apoptotic (%),[9],44%
same,Population Fragmented Nuclei (%),[9],15%
same,Population Healthy Nuclei (%),[9],47%
same,Population Hoechst High Intensity Objects (%),[9],13%
same,Population Membrane Permeable-Phenotype (%),[9],4%
same,Population Mitochondria Different-Phenotype (%),[9],32%
same,Population Mitotic Cells (%),[9],55%
same,Population Normal (%),[9],86%
same,Population Pyknosed Nuclei (%),[9],37%
same,Population Tubulin-Different-Phenotype (%),[9],32%
same,Total Cell Count,[9],430
same,Population Apoptotic (%),[10],4%
same,Population Fragmented Nuclei (%),[10],6%
same,Population Healthy Nuclei (%),[10],83%
same,Population Hoechst High Intensity Objects (%),[10],2%
same,Population Membrane Permeable-Phenotype (%),[10],11%
same,Population Mitochondria Different-Phenotype (%),[10],4%
same,Population Mitotic Cells (%),[10],96%
same,Population Normal (%),[10],97%
same,Population Pyknosed Nuclei (%),[10],10%
same,Population Tubulin-Different-Phenotype (%),[10],23%
same,Total Cell Count,[10],512
same,Population Apoptotic (%),[11],51%
same,Population Fragmented Nuclei (%),[11],16%
same,Population Healthy Nuclei (%),[11],48%
same,Population Hoechst High Intensity Objects (%),[11],12%
same,Population Membrane Permeable-Phenotype (%),[11],5%
same,Population Mitochondria Different-Phenotype (%),[11],46%
same,Population Mitotic Cells (%),[11],48%
same,Population Normal (%),[11],87%
same,Population Pyknosed Nuclei (%),[11],35%
same,Population Tubulin-Different-Phenotype (%),[11],38%
same,Total Cell Count,[11],339
same,Population Apoptotic (%),[12],60%
same,Population Fragmented Nuclei (%),[12],13%
same,Population Healthy Nuclei (%),[12],53%
same,Population Hoechst High Intensity Objects (%),[12],10%
same,Population Membrane Permeable-Phenotype (%),[12],8%
same,Population Mitochondria Different-Phenotype (%),[12],22%
same,Population Mitotic Cells (%),[12],40%
same,Population Normal (%),[12],89%
same,Population Pyknosed Nuclei (%),[12],32%
same,Population Tubulin-Different-Phenotype (%),[12],46%
same,Total Cell Count,[12],187
